Screens from PubChem BioAssay.
This is a sample that favours compounds with a hit; in the whole collection about 1.8% have one here.
Casp6 inh – inhibitors of human caspase-6. purified caspase-6, Z-VEID-R110 cleavage fluorescence. inhibition, % at 12.5 µM. 0.53% of 350,000 active;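 active means mean inhibition across replicates at least about 35%, with every replicate also reaching that limit, limit read from the data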;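 further: 0% = median of neutral control wells and 100% = no fluorescence left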
Target sequence (P55212 24-179 limits assumed): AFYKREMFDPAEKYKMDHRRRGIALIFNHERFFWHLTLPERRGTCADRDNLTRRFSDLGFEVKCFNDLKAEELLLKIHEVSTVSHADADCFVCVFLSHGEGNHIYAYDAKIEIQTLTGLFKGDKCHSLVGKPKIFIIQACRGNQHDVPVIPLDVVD
Target sequence (P55212 194-293 limits assumed): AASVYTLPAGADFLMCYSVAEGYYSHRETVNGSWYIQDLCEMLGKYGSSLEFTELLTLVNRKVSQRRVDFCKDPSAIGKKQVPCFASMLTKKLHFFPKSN
UHRF1 MBD2 ctr – human UHRF1 methylated DNA binding inhibitors; Q96T88; UHRF1 binding to methylated oligo, TR-FRET; inhibition, % at 4.4 µM; 0.75% of 370,000 active; in the data active means inhibition above about 21%;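 further: UHRF1 SRA domain binding a hemimethylated CpG hairpin DNA probe; 0% = median of test compound wells and 100% = reference inhibitor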
MBD2 DNA inh – blocks human MBD2 binding to methylated DNA; Q9UBB5; TR-FRET, MBD2 binding to methylated oligonucleotide; inhibition, % at 4.4 µM; 0.31% of 370,000 active; AID 686964; in the data active means inhibition above about 13%
TDP2 inh – blocks human TDP2 phosphodiesterase activity | O95551 | recombinant TDP2, T5PNP hydrolysis, p-nitrophenol absorbance 415 nm | inhibition, % at 12.8 µM | 0.34% of 370,000 active;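 active means inhibition above the mean of all tested compounds plus 3 SD, set per campaign, cut at about 25% in these data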;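 further: 0% = DMSO with enzyme and 100% = buffer with substrate but no TDP2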
Target sequence (O95551 whole entry, looked up): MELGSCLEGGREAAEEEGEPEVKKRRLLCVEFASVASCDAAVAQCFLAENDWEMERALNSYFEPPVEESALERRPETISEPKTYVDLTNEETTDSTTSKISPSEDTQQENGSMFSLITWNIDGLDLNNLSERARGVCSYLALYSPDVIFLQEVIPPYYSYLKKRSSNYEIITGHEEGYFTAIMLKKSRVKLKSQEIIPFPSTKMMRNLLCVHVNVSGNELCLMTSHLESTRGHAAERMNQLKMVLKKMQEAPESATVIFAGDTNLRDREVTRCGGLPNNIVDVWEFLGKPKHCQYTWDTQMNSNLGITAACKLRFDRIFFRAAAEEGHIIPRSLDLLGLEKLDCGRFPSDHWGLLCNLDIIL
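System – recombinant human TDP2 · Quantity – TDP2 enzyme at 120 nM final · Doses – single concentration, 12.8 µM nominal, with 1% DMSO · Incubation – 2 h at 37 °C · Measured by – epi absorbance of p-nitrophenol freed from T5PNP by hydrolysis · Read-out – % inhibition relative to enzyme-containing and enzyme-free wells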
NSD2 HMT inh – blocks human histone methyltransferase NSD2. O96028. NSD2 peptide methylation, AlphaScreen, 120 min. inhibition, % at 12.5 µM. 0.54% of 310,000 active. AID 743445; in the data active means inhibition above about 50%
LEDGF integ inh – blocks HIV-1 LEDGF/p75-dependent DNA integration | TR-FRET IN-LEDGF/p75 DNA integration, Eu/Cy5 | inhibition, % at 3.7 µM | 0.64% of 370,000 active;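 active means inhibition above the screen-wide mean plus 3 SD, cut at about 13% in these data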;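 further: signal is the Cy5 over europium emission ratio at 671 and 618 nm; 0% = plate median of compound wells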
TDP2 inh conf – human TDP2 inhibition, confirmation; inhibition, % at 12.8 µM; recombinant human TDP2, absorbance read-out; shares compounds with TDP2 inh; 22% of 1,100 active; in the data active means inhibition above about 25%;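 further: 0% = vehicle with enzyme and 100% = no enzyme buffer only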
IN multimer up – HIV-1 integrase multimerization activation, counter-screen; shares compounds with LEDGF integ inh; TR-FRET HIV-1 integrase multimerization, biochemical; 17% of 2,000 active; AID 1053131; activation, % at 7.7 µM; in the data active means activation above about 8.9%
TRFRET interf – counter-screen for LEDGF/p75 integration inhibitors: TR-FRET optical interference; shares compounds with LEDGF integ inh; TR-FRET optical interference counterscreen, HIV-1 IN multimerization; inhibition, % at 7.7 µM; 2,000 tested, under 10 active; AID 1053135;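 active means inhibition above the mean over all tested compounds plus 3 SD, which no compound reached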;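 further: 0% = integrase with antibodies and DMSO and 100% = antibodies without integrase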
LEDGF integ conf – LEDGF/p75-dependent HIV-1 integration inhibition, confirmation; shares compounds with LEDGF integ inh; TR-FRET LEDGF/p75-dependent HIV-1 integration, biochemical; inhibition, % at 3.7 µM; 36% of 2,000 active; AID 1053136; in the data active means inhibition above about 14%
Numbers without * were called inactive; x = no result given.

SMILES	Casp6 inh	UHRF1 MBD2 ctr	MBD2 DNA inh	TDP2 inh	NSD2 HMT inh	LEDGF integ inh	TDP2 inh conf	IN multimer up	TRFRET interf	LEDGF integ conf
N#CC1=C(N)C(C#N)(C#N)[C@H](c2ccoc2)[C@H]2CN(Cc3ccccc3)CC=C12	x	-1	-8	40*	8	19*	-2	2	-7	3
COc1cc(/C=N/Nc2nncn2N)ccc1OCc1c(C)no[n+]1[O-]	3	8	2	68*	x	59*	6	1	-3	-3
Cc1cc(=O)c2c(o1)C(=O)c1occc1C2=O	92*	40*	11	36*	139*	51*	21	35*	-125	56*
CS(=O)(=O)N1CC(=O)N2[C@H](C1)[C@H](c1ccc(C#Cc3cccc(F)c3)cc1)[C@@H]2CO	-1	x	x	x	x	x	x	x	x	x
O=C(Cc1ccccc1)N1CC(=O)N2[C@H](CO)[C@H](c3ccc(Br)cc3)[C@@H]2C1	-5	x	x	x	x	x	x	x	x	x
OC[C@H]1[C@@H](c2ccc(C#Cc3ccccc3)cc2)[C@@H]2CN(CC3CCOCC3)CCCCN12	-1	x	x	x	x	x	x	x	x	x
O=C(NCC[C@@H]1CC[C@H](NS(=O)(=O)c2cccc(F)c2)[C@@H](CO)O1)c1cnccn1	-6	x	x	x	x	x	x	x	x	x
O=C1/C(=C\c2ccc(O)c(O)c2)C(c2ccccc2)=NN1c1ccccc1	-2	16	-2	26*	x	19*	6	24*	-118	29*
Cc1cc(NC2=CC(=O)C(=O)c3ccccc32)no1	48*	-7	-11	29*	-1	16*	69*	5	-16	52*
Cc1ccc(NC(=O)C2(C)CCN2C(=O)CCC2CCCC2)cc1C (stereo not drawn)	4	-1	1	5	-3	-6	x	x	x	x
CCCNC1=C(N(C(C)=O)c2cccc(F)c2)C(=O)c2ccccc2C1=O	80*	1	-12	26*	78*	17*	25*	-3	9	14*
COc1cc(/C=C2\C(=O)N(c3ccc(NC(C)=O)cc3)N=C2c2ccccc2)ccc1O	8	18	8	54*	38	44*	12	4	-21	-1
COc1ccc(/C=N/Nc2nncn2N)cc1Br	14	7	-5	75*	14	70*	8	0	-1	-6
C(=NN=C(NN=Cc1cccs1)NN=Cc1cccs1)c1cccs1	-3	5	-4	54*	x	34*	-1	0	-1	-11
C[C@H]1CN([C@@H](C)CO)C(=O)c2cccc(NC(=O)c3nc4ccccc4s3)c2O[C@@H]1CN(C)S(=O)(=O)c1cn(C)cn1	-2	x	x	x	x	x	x	x	x	x
O=C(O)c1ccc(NC2=C/C(=N/S(=O)(=O)c3ccccc3)c3ccccc3C2=O)cc1	99*	8	-11	72*	x	49*	77*	7	-23	72*
Cc1cccc(S(=O)(=O)N2CC[C@@H]3[C@@H](CO)N(C)c4ccc(-c5ccccc5F)cc4[C@@H]32)c1	0	x	x	x	x	x	x	x	x	x
COc1ccc(CCNC(=O)c2cc(-c3ccccn3)nc3ccccc23)cc1	-4	-1	4	0	1	-1	x	x	x	x
O=C(C[C@@H]1CC[C@@H](NC(=O)Cc2cccnc2)[C@H](CO)O1)Nc1ccccc1	3	x	x	x	x	x	x	x	x	x
COc1ccc(C(O)c2nccc3cc(OC)c(OC)cc23)cc1OC (stereo not drawn)	19	18	12	34*	2	29*	16	0	-1	3
Nc1ccc(N2CCOCC2)c2nonc12	83*	30*	19*	92*	x	22*	36*	6	-21	8
O=C(N/N=C/c1ccc(O)cc1O)C(=O)N/N=C/c1ccc(O)cc1O	39*	-2	6	26*	2	15*	7	13*	-64	26*
Cc1cccc(-c2ccc([C@H]3[C@H](CO)N4C(=O)CN(C(=O)CN5CCOCC5)C[C@@H]34)cc2)c1	3	x	x	x	x	x	x	x	x	x
CCCCC(=O)OCC(=O)C1(O)Cc2c(O)c3c(c(O)c2C(OC2CC(NC(=O)C(F)(F)F)C(O)C(C)O2)C1)C(=O)c1c(OC)cccc1C3=O (stereo not drawn)	0	6	8	-9	-2	4	x	x	x	x
Nn1cnnc1N/N=C/c1ccc(Cl)cc1Cl	1	11	-4	73*	0	48*	-7	1	-2	-2
SMILES	Casp6 inh	UHRF1 MBD2 ctr	MBD2 DNA inh	TDP2 inh	NSD2 HMT inh	LEDGF integ inh	TDP2 inh conf	IN multimer up	TRFRET interf	LEDGF integ conf
COc1ccc(N)c2c1OCCC2=O	x	7	-3	34*	29	19*	-2	-1	2	-5
C[C@@H]1CN([C@@H](C)CO)C(=O)c2cc(NC(=O)c3ccncc3)ccc2O[C@@H]1CN(C)S(=O)(=O)c1cn(C)cn1	-3	x	x	x	x	x	x	x	x	x
CN(C)C1CN(Cc2cn(Cc3cccc(Cl)c3)nn2)S(=O)(=O)C1 (stereo not drawn)	-1	0	0	2	x	0	x	x	x	x
Cc1c(Cl)cnc(NC(=O)COC(=O)/C=C/c2ccco2)c1Cl	25	8	1	18	-1	7	x	x	x	x
CC(=O)N(C)C[C@H]1Oc2ncc(C#Cc3cccnc3)cc2C(=O)N([C@@H](C)CO)C[C@@H]1C	1	x	x	x	x	x	x	x	x	x
COc1ccc(/C=C(\C#N)c2nc3ccccc3[nH]2)cc1O	5	-3	-4	-11	-4	-3	x	x	x	x
Cc1cc(/C=C2\SC(=S)NC2=O)c(C)n1C	4	23*	6	25*	41	38*	-4	14*	-49	12
Cc1noc(C)c1S(=O)(=O)Nc1ccc(C(=O)NC2CCCCC2C)cc1 (stereo not drawn)	x	-2	-3	8	-1	-1	x	x	x	x
O=C1C(Nc2ccc(O)cc2)=C/C(=N/S(=O)(=O)c2cccs2)c2ccccc21	99*	3	-11	78*	x	55*	78*	7	-26	70*
CCOc1ccc2nc(NC(=S)N(C)C)sc2c1	x	-2	0	26*	0	14*	17	2	-9	9
O=c1c2ccccc2nc(-c2ccccc2)n1/N=C/c1ccc([N+](=O)[O-])cc1	x	-1	-6	3	-3	1	x	x	x	x
Cc1cccc(CSC2=NCCN2C(=O)c2ccc(S(=O)(=O)N(C)C)cc2)c1	-3	1	1	1	-2	-3	x	x	x	x
